Data published in PubChem BioAssay AID602301 (The Scripps Research Institute Molecular Screening Center, 2012).
Activity calls are given as the source filed them.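 How the source made its calls: active means inhibition of at least 50%; inactive means inhibition below 50%.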

system: Abhydrolase domain-containing protein 11 (ABHD11), Mus musculus; assay: recombinant ABHD11 inhibition, late-stage follow-up, selectivity assay for DAGLb inhibitor project, biochemical, competitive gel ABPP, mouse, set 1 (AID 602301); details: Recombinant ABHD11 in HEK293T proteome, gel ABPP FP-Rh; at 10 µM; stronger effect = higher value
In short: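 test system = recombinant mouse ABHD11 spiked into HEK293T membrane proteome overexpressing mouse DAGLb | buffer or medium = DPBS | times = compound pre-incubation 30 min, then probe labelling 30 min, both 37 °C | technique = in-gel fluorescence scan after SDS-PAGE, band integrated optical density | evaluation = percent inhibition of ABHD11 band, background-corrected, relative to DMSO control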

| inhibition | Structure (SMILES) |
| --- | --- |
| 30% (inactive) | O=C(N1CCCCC1Cc1ccccc1)n1cc(-c2ccc(-c3ccoc3)cc2)nn1 (stereo not given) |
| 30% (inactive) | O=C(N1CCCCC1Cc1ccccc1)n1cc(-c2ccc(-c3ccc(C(F)(F)F)cc3)cc2)nn1 (stereo not given) |
| 20% (inactive) | O=C(c1ccc(-c2ccc(-c3cn(C(=O)N4CCCCC4Cc4ccccc4)nn3)cc2)cc1)N1CCCCC1 (stereo not given) |
| 20% (inactive) | O=C(N1CCCCC1Cc1ccccc1)n1cc(-c2ccc(-c3ccccc3OC(F)(F)F)cc2)nn1 (stereo not given) |
| 10% (inactive) | O=C(N1CCCCC1Cc1ccccc1)n1ncc(-c2ccc(OC(F)(F)F)cc2)n1 (stereo not given) |
| 20% (inactive) | O=C(N1CCCCC1Cc1ccccc1)n1cc(-c2ccc(-c3ccccc3CO)cc2)nn1 (stereo not given) |
| 0% (inactive) | CC(C)(C)OC(=O)NCCCCCN(CCc1ccccc1)C(=O)n1cc(-c2ccc(OC(F)(F)F)cc2)nn1 |
| 90% | O=C(N1CCCCC1Cc1ccccc1)n1cc(-c2ccc(Br)cc2)nn1 (stereo not given) |
| 15% (inactive) | O=C(N(CCc1ccccc1)Cc1ccco1)n1cc(-c2ccc(OC(F)(F)F)cc2)nn1 |
| 95% | O=C(N1CCCCC1Cc1ccccc1)n1cc(-c2cc(F)cc(F)c2)nn1 (stereo not given) |
| 10% (inactive) | O=C(c1ccc(-c2cn(C(=O)N3CCCCC3Cc3ccccc3)nn2)cc1)N1CCCCC1 (stereo not given) |
| 50% | O=C(N1CCCCC1Cc1ccccc1)n1cc(-c2ccc(-c3ccccc3Cl)cc2)nn1 (stereo not given) |
| 50% | O=C(N1CCCCC1Cc1ccccc1)n1cc(-c2ccc(OC(F)(F)F)cc2)nn1 (stereo not given) |
| 10% (inactive) | CC(C)CN(CCc1ccccc1)C(=O)n1cc(-c2ccc(OC(F)(F)F)cc2)nn1 |
| 10% (inactive) | O=C(N1CCCCC1Cc1ccccc1)n1cc(-c2ccc(-c3cccc(C(F)(F)F)c3)cc2)nn1 (stereo not given) |
| 95% | O=C(N1CCCCC1Cc1ccccc1)n1ncc(C(O)(c2ccccc2)c2ccccc2)n1 (stereo not given) |
| 10% (inactive) | O=C(N1CCCCC1Cc1ccccc1)n1cc(-c2ccc(-c3ccccc3C(F)(F)F)cc2)nn1 (stereo not given) |
| 20% (inactive) | O=C(N1CCCCC1Cc1ccccc1)n1cc(-c2ccc(-c3cccc(CO)c3)cc2)nn1 (stereo not given) |
| 95% | O=C(N1CCCCC1Cc1ccccc1)n1cc(-c2ccccc2-c2ccccc2)nn1 (stereo not given) |
| 20% (inactive) | O=C(N1CCCCC1Cc1ccccc1)n1cc(-c2ccc(-c3ccc(OC(F)(F)F)cc3)cc2)nn1 (stereo not given) |
| 10% (inactive) | COc1ccccc1-c1ccc(-c2cn(C(=O)N3CCCCC3Cc3ccccc3)nn2)cc1 (stereo not given) |
| 80% | O=C(N1CCCCC1Cc1ccccc1)n1cc(-c2cccc(-c3ccccc3)c2)nn1 (stereo not given) |
| 10% (inactive) | O=C(N1CCCCC1Cc1ccccc1)n1cc(-c2ccc(-c3ccc4c(c3)OCO4)cc2)nn1 (stereo not given) |
| 60% | Cc1ccccc1-c1ccc(-c2cn(C(=O)N3CCCCC3Cc3ccccc3)nn2)cc1 (stereo not given) |

| Structure (SMILES) | inhibition |
| --- | --- |
| O=C(N1CCCCC1Cc1ccccc1)n1cc(-c2ccc(-c3ccccc3)cc2)nn1 (stereo not given) | 0% (inactive) |
